A short description of this data set: Toxicity liver stage against HepG2, at 10uM. To be noted: human, HepG2-A16-CD81EGFP cells; read-out: INHIBITION
On the set-up: test concentration 10 uM, cell line HepG2-A16-CD81EGFP. The class given is cell-based. An outline of the steps: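 Uninfected HepG2-A16-CD81EGFP cells, 3 × 10^3 per well, 1536-well, plated on prespotted compound at 10 μM final, parasite-free screening media added to match infected plates; puromycin 10 μM positive, DMSO 0.5% negative; run in parallel with 48 h PbLuc assay at 37 °C, 5% CO2; viability by CellTiter-Glo luminescence, normalized to controls.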
In the case of `Cc1ccc(N2CCCC(NCC(=O)Nc3cc(C)nn3C)C2)nn1` (stereo not drawn), the cytotoxicity at 10 µM was -1.18%.
`CN1CC(NC(=O)Nc2cnn(-c3ccccc3Cl)c2)CCC1=O` (stereo not drawn): the cytotoxicity at 10 µM was -1.54%.
The result for `CC(C)N1CCC(Cn2cc(C(N)=O)cn2)CC1` reads 6.39%.
As for `Cc1cc(C(=O)NCc2ccc(F)cc2)c2c(C3CCNC3)noc2n1` (stereo not drawn), the figure is 7.08%; as for `CS(=O)(=O)CCCN(CCCO)C1CCc2ccccc21` (stereo not drawn), -10.4%; as for `CC(C)N(C)Cc1cncc2c1CCN(C(=O)c1ccc[nH]1)C2`, 3.73%.
Take `CCc1nc(C2CCCN2CCc2ccccn2)no1` (stereo not drawn): the cytotoxicity at 10 µM is -7.03%.
Consider `COC(=O)c1ccc(C(=O)NCC(O)c2cccn2C)cc1` (stereo not drawn), for which the cytotoxicity at 10 µM was -3.84%.
The result for `O=C1CC(c2ccccc2)c2cnn(C3CCCC3)c2N1` (stereo not drawn) reads 1.5%.
As for `Cc1cc(CNC(=O)C(c2ccc(F)cc2)N(C)C)n[nH]1` (stereo not drawn), the figure is -15%; as for `Cn1cnc2c1CCN(Cc1csc(-c3ccsc3)n1)C2`, -8.78%; as for `Cc1c[nH]c(CN(C)c2nc(C3CCCC3)nc3c2cnn3C)n1`, -7.56%.
Consider `Cc1cccc(C(=O)N2CCC(c3n[nH]c(C4CC4)n3)CC2)c1`, for which the cytotoxicity at 10 µM is -15.3%.
Turning to `CC(C)(N)CNS(=O)(=O)Cc1cccc2cccnc12`, the cytotoxicity at 10 µM amounted to 14.5%.
In the case of `CN(C)c1nc(CNC(=O)NC2COc3ccccc32)cs1` (stereo not drawn), the cytotoxicity at 10 µM is -3.38%.
As for `O=S(=O)(C1CC1)N1CCc2ncnc(N3CCCC3)c2CC1`, the figure is -98.6%; as for `CNC(=O)CCc1cc(C)nc(C2CCN(CC(=O)N(C)C)CC2)c1`, 2.9%.
For the compound `COCCN1CCN(c2nc(O)cc(Cc3ccccc3F)n2)CC1`, the cytotoxicity at 10 µM is -4.52%.
As for `CC(C)(C)S(=O)(=O)c1ccc(N2CCN(c3ccccn3)CC2)nn1`, the figure is -3.3%; as for `N#Cc1ccc(CN2CCCCC2Cn2cncn2)c(F)c1` (stereo not drawn), -1.34%; as for `O=C(c1ccc(Cl)o1)N1CCCN(Cc2cscn2)CC1`, -1.08%.
Consider `COc1ccc(CN2CC[C@H](NC(C)=O)[C@@H](O)CC2)c(F)c1`, for which the cytotoxicity at 10 µM was -11.1%.
The result for `CN(C)CC(=O)N1CCC2(CC1)CN(c1ncccn1)CCO2` reads -68.7%; that for `Cc1cnn(C2CCCN(C(=O)CCc3ccncc3)C2)c1` (stereo not drawn), -10.7%.
As for `COc1ccc(-c2n[nH]cc2CN(C)CCC2CCOCC2)cc1F`, the figure is -6.57%; as for `Cn1nc(Br)c2c(NCCCS(N)(=O)=O)ncnc21`, 16.4%.
Turning to `CS(=O)(=O)c1cccc(S(=O)(=O)NC(=O)CC2CCCC2)c1`, the cytotoxicity at 10 µM is -7.59%.
The result for `O=C(Cc1cccc(O)c1)N1CCCC(O)(CN2CCCC2)CC1` (stereo not drawn) reads -4.68%.
As for `Cn1cncc1CN1CC[C@](C)(O)[C@@H](Oc2cccc(F)c2)C1`, the figure is -8.49%; as for `Cc1nc(CN(C)c2nccc(C(F)(F)F)n2)cs1`, 1.15%.
As for `CCCc1nc(C(=O)N2CCN(S(=O)(=O)CC)CC2)cs1`, the figure is -14.5%.
Regarding `CCc1nc2n(n1)CC(NCCc1cccs1)CC2` (stereo not drawn), the cytotoxicity at 10 µM is -13%.
As for `COc1ccc(NC(=O)c2cnc(N3CCN(C)CC3)nc2C)cc1`, the figure is -3.45%.
For `COCCS(=O)(=O)NC(C)c1cccc(-n2cccn2)c1` (stereo not drawn), the cytotoxicity at 10 µM amounted to 3.36%.
As for `CC(C)CCN(C)C(=O)c1cnc2c(cnn2CC(C)C)c1`, the figure is -0.0554%; as for `O=C(COc1coc(CN2CCCCC2)cc1=O)Nc1ccc(Cl)cc1`, 3.48%; as for `Cc1cccc(CN2C(=O)CC[C@@H]3[C@H]2CCN3Cc2ccc(F)cc2)n1`, -72.1%.
The result for `COc1ccc(CN2CCC3(CC2)CCN(CC2CC2)C3=O)cc1` reads 8.18%; that for `CCN1CCCC12CCN(C(=O)c1nccn1C)CC2`, 7.89%; that for `O=C(c1ccc2nncn2c1)N1CCCC(n2ccnc2)C1` (stereo not drawn), -1.14%.
As for `CCNc1cc2c(nn1)CCN(C(=O)c1ccnc(C)n1)C2`, the figure is -5.04%; as for `O=C(O)c1cc2c(c(S(=O)(=O)N(CCCO)c3ccccc3)c1)CCC2`, 6.58%; as for `COc1cc(COCC2CCN(Cc3ccccn3)CC2)cc(OC)c1`, -3.36%.
With `Cc1nc(C)n(CC2CCCN(c3ncnc4c3CCC4)C2)n1` (stereo not drawn), the cytotoxicity at 10 µM came to 30.5%.
As for `CCn1cc(CN2CCC(c3ccncc3)CC2)cc1C#N`, the figure is -5.38%; as for `CCn1nc(C)c(CN(CCOC)Cc2ccccn2)c1C`, 9.77%.
As to `Cc1ncsc1CN1CCC2(CC1)CC(=O)N(Cc1ccc(Cl)cc1)C2`, the cytotoxicity at 10 µM stood at 6.83%.
As for `Cc1cccc(OC2(C(=O)O)CCN(C(=O)CCc3ccco3)CC2)c1`, the cytotoxicity at 10 µM amounted to 4.3%.
In the case of `COc1cccc(-c2nc(C)c(C(=O)N[C@H](CO)CC(C)C)s2)c1`, the cytotoxicity at 10 µM was 5.08%.
As for `Cc1cnc(C2(C)CCN(Cc3cscn3)CC2)s1`, the figure is -22.5%; as for `NC(=O)COc1cccc(Cn2cccn2)c1`, -1.13%.
The result for `CCC(C(=O)NC(C)(C)C)n1cccc(OC)c1=O` (stereo not drawn) reads -1.04%; that for `CCc1nccn1C1CCCN(C(=O)c2ccoc2C)C1` (stereo not drawn), -28%; that for `CC1CN(C)CCN1C(=O)Cc1cc(Cl)c2c(c1)OCCO2` (stereo not drawn), -3.47%.
As for `CCc1noc(C(C)N2CCN(c3ccc(C#N)cn3)CC2)n1` (stereo not drawn), the figure is 4.78%; as for `CC1CCC(N2CCC(NS(=O)(=O)CCCF)CC2)CC1` (stereo not drawn), 1.2%.
With `COCCNCC1(O)CCCN(Cc2ccc(F)c(F)c2)C1=O` (stereo not drawn), the cytotoxicity at 10 µM stood at 3.93%.
As for `Cc1c(C(=O)NC2CCCC2)nnn1-c1ccccc1`, the figure is 11.4%; as for `O=C(Nc1cc(C(F)(F)F)c[nH]c1=O)C1CCCNC1` (stereo not drawn), 5.15%.
As for `O=S(=O)(CCCN1CCc2c(ncn2C2CC2)C1)c1ccccc1`, the figure is -3.33%; as for `Cc1cccc(N(CCC#N)S(=O)(=O)CC2CCCCO2)c1` (stereo not drawn), 6.48%.
As for `Fc1ccc(CN2CCCC(Cn3cncn3)C2)c2ncccc12` (stereo not drawn), the figure is -12.4%.
For the compound `Cn1c(=O)oc2ccc(NC(=O)N3CCSCC3)cc21`, the cytotoxicity at 10 µM was 2.58%.
The result for `COc1ccc(C(=O)N2C[C@@H](O)[C@H](NCc3ncccc3C)C2)cc1` reads 0.225%; that for `CCCN(C(=O)COCC)c1cccc(C)c1`, 0.727%; that for `CCC(=O)N1CCC2(CCN(Cc3cccc(F)c3)CC2)CC1`, -4.82%.
In the case of `Cc1cc(OCc2cccc(F)c2)ccc1NC(=O)C(C)NC(N)=O` (stereo not drawn), the cytotoxicity at 10 µM was -1.47%.
As for `O=C(C1=CCCC1)N1CCC[C@]2(C[C@@H](OCc3ccccn3)CO2)C1`, the figure is 9.79%; as for `OC1(CNc2cc(C(F)(F)F)nc3ccccc23)CCOCC1`, -11.3%.
`CC1CN(C(=O)NCc2ccn(C)c2)CCN1CC(F)(F)F` (stereo not drawn): the cytotoxicity at 10 µM is -4.32%.
As for `Cc1c[nH]c(CN2CC[C@@]3(O)CCN(C(=O)C4CCC4)C[C@H]3C2)n1`, the figure is 1.27%; as for `CC(C)N1CCC2(CC1)CC(NS(C)(=O)=O)c1ccccc1O2` (stereo not drawn), 7.16%; as for `CS(=O)(=O)N1CCOC2(CCN(c3ncccn3)CC2)c2ccccc21`, -1.52%.
As for `CCCC12CN3CC(C)(CN(C1)C3c1[nH]c(=O)[nH]c(=O)c1C)C2=O` (stereo not drawn), the figure is 3.15%; as for `O=C(COCc1ccccc1Cl)N1CCCC(n2cccn2)C1` (stereo not drawn), 10%.
Consider `FC1(F)CCN(Cc2ccncc2)CC12CCN(c1cccnc1)C2` (stereo not drawn), for which the cytotoxicity at 10 µM was -94.8%.
As for `NC(=O)C1CCN(C(=O)NCc2ccccc2Cn2ccnc2)CC1`, the figure is -0.302%; as for `Cc1ccc(CC(=O)N2CCN(c3nccs3)CC2)s1`, -13%; as for `Cc1cc(C)cc(OCCC(=O)NC2CC(=O)N(C)C2)c1` (stereo not drawn), -1.68%.
As for `CN1CCC(c2nnc(CN3CCCCC3)n2C)CC1`, the figure is 16.4%; as for `O=C(NCc1ccccc1)NCc1nc(-c2ccncc2)n[nH]1`, 0.449%; as for `CCC(CC)NCC(C)Oc1cccnc1` (stereo not drawn), 8.26%.
As for `Cc1n[nH]c(C)c1C(N)C(=O)NCCc1csc(C(C)C)n1` (stereo not drawn), the figure is -8.64%; as for `CCCC(=O)N1CCCCC1c1nc(N(C)C)ncc1-c1cc(C)no1` (stereo not drawn), 4.94%.
Consider `CC(c1nc(C2CC2)no1)N(C)Cc1ccc(C#N)cc1` (stereo not drawn), for which the cytotoxicity at 10 µM amounted to 4.15%.
For the compound `COc1ccc(CCN2CCCC(CN(C)Cc3ccc(C)o3)C2)cc1` (stereo not drawn), the cytotoxicity at 10 µM is -14.5%.
As for `CSc1cccc(CN(C)C(=O)Cn2ncc(N(C)C)cc2=O)c1`, the figure is 0.0849%; as for `CN(CC1CCOCC1)C1CCCN(c2ccccn2)C1` (stereo not drawn), -0.48%.
The result for `CCC1c2ccsc2CCN1C(=O)NCc1cccnc1N(C)C` (stereo not drawn) reads -17.4%; that for `COCC1CN(c2ccc(C)nn2)Cc2cnn(CC3CCOCC3)c21` (stereo not drawn), 4.62%; that for `COc1ccc(OCCNc2cccc(C(=O)N3CCOCC3)c2)cc1`, 7.08%.
As for `O=C(CN(C1=NCCCC1)c1ccccc1)c1ccc2c(c1)OCCO2`, the figure is 8.9%; as for `CC(=O)N1CCN(CC(=O)N2CCN(c3cccc(C)c3)CC2)CC1`, -3.83%; as for `CN(CC(=O)N1CC(Oc2ccccc2Cl)C1)Cc1ccncc1`, -2.67%.
Take `Cc1ccccc1CN(C)C(C(N)=O)c1ccccc1` (stereo not drawn): the cytotoxicity at 10 µM turned out to be 13.1%.
The result for `c1ccc(N(CCn2cncn2)CC2CC2)cc1` reads 3.04%; that for `O=C(NCc1ccccc1CN1CCCCCC1)Nc1nncs1`, 4.22%.
The result for `Cc1cc(C)n(CC2CCCN2C(=O)c2cn[nH]c2C)n1` (stereo not drawn) reads -11.6%.

The values are drawn from ChEMBL document CHEMBL4513216, “Probing the Open Global Health Chemical Diversity Library for Multistage-Active Starting Points for Next-Generation Antimalarials” (ACS Infect Dis, 2020).
